The term IC50 denotes the point on the concentration scale where inhibition reaches its midpoint.

Molecules are shown by their SMILES.

This assay has as its system RAW264.7. The assay is described as follows: Antiinflammatory activity in mouse RAW264.7 cells assessed as inhibition of LPS-induced NO production by MTT assay. The assay is classed as functional, cell-based. The note with it: in the assay text read “Griess assay” for “MTT assay”. Put shortly: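 RAW 264.7 mouse macrophages in RPMI 1640 with 10% heat-inactivated FBS, penicillin and streptomycin, seeded 1 × 10⁵ cells/well, adhered 2 h at 37 °C, 5% CO₂. Stimulated with LPS 1 µg/mL for 24 h with or without test agents at various concentrations (DMSO, 0.2% v/v final). Supernatant nitrite read with Griess reagent against a nitrite standard line. MTT viability after 24 h.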
A general note: Formazan colour is commonly taken as a measure of viable cells.
Turning to `CC(=O)O[C@H](CCCCc1ccc(O)cc1)CCc1ccc(O)c(O)c1`, the half-maximal inhibitory concentration (IC50) came out at 28.5 µM.
In the case of `Oc1ccc(/C=C/CC[C@H](O)CCc2ccc(O)cc2)cc1` it was 9.83 µM; in that of `Oc1ccc(CCCC[C@H](O)CCc2ccc(O)c(O)c2)cc1`, 5.83 µM; in that of `O=C(CCCCc1ccc(O)cc1)CCc1ccc(O)cc1`, 5.58 µM.
The value for `COc1cc(CCC(=O)CCCCc2ccc(O)cc2)ccc1O` was 10.6 µM.
In the case of `CC(=O)O[C@@H](CCCCc1ccc(O)cc1)CCc1ccc(O)c(O)c1` it was 49.5 µM.
As for `O=C(CC/C=C/c1ccc(O)cc1)CCc1ccc(O)cc1`, the IC50 amounted to 8.93 µM.
In the case of `Oc1ccc(/C=C/CC[C@@H](O)CCc2ccc(O)c(O)c2)cc1` it was 20.6 µM; in that of `Oc1ccc(CC[C@H](O)CC/C=C/c2ccccc2)cc1O`, 7.34 µM.
In the case of `CC(=O)O[C@H](CC/C=C/c1ccc(O)cc1)CCc1ccc(O)c(O)c1` it was 15.6 µM.
In the case of `Oc1ccc(/C=C/CC[C@H](O)CCc2ccc(O)c(O)c2)cc1` it was 42 µM; in that of `Oc1ccc(/C=C/CC[C@@H](O)CCc2ccc(O)cc2)cc1`, 16.1 µM; in that of `Oc1ccc(CC[C@@H](O)CC/C=C/c2ccccc2)cc1O`, 3.86 µM.
`O=C(/C=C/C=C/c1ccc(O)cc1)CCc1ccc(O)cc1`: the IC50 is 4.79 µM.
Turning to `Oc1ccc(CCCC[C@@H](O)CCc2ccc(O)c(O)c2)cc1`, the IC50 was 9.66 µM.
For `COc1ccc2c(c1)c(CC(=O)O)c(C)n2C(=O)c1ccc(Cl)cc1` [INDOMETHACIN], the 50% inhibitory concentration (IC50) was 13 µM.
In the case of `O=C(CC/C=C/c1ccccc1)CCc1ccc(O)cc1` it was 6.98 µM; in that of `COc1cc(CCC(=O)/C=C/CCc2ccc(O)cc2)ccc1O`, 2.69 µM.
In the case of `CC(=O)O[C@@H](CC/C=C/c1ccc(O)cc1)CCc1ccc(O)c(O)c1` it was 6.54 µM; in that of `C[C@]12CCC(=O)C=C1CC[C@@H]1[C@@H]2[C@@H](O)C[C@@]2(C)[C@H]1CC[C@]2(O)C(=O)CO` [HYDROCORTISONE], 40.6 µM.

For the origin of these results see ChEMBL document CHEMBL1268859, “Diarylheptanoids from the Rhizomes of Curcuma kwangsiensis” (J Nat Prod, 2010).
